Results on 16 molecules are retold here after ChEMBL document CHEMBL1208665, “Discovery of new 1,3,5-triazine scaffolds with potent activity against Mycobacterium tuberculosis H37Rv” (Eur J Med Chem, 2010).

The test system of data set [1] is Mycobacterium tuberculosis. The experiment in a line: Antimycobacterial activity against Mycobacterium tuberculosis H37Rv […] after 4 weeks. It counts as functional. The gist of the method:
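Agar-slant dilution against H37Rv. Compounds from 1.0 mg/mL DMSO stock, two-fold serial dilutions, were incorporated into OADC-supplemented medium (2 mL/tube final) and solidified slanted. Inoculum spread on the surface, incubated 37 °C for 4 weeks. Drug-free tubes served as control. MIC is the lowest concentration giving complete growth inhibition relative to the inoculum used.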

A further data set deals with Vero. The experiment in a line: (§1) Cytotoxicity against Vero cells after 24 hrs by MTS assay. It is filed as cell-based. Particulars: chlorocebus sabaeus, vero, 24 h. The gist of the method:
(§2)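 VERO cells were seeded at 20,000/well in MEM + 10% FBS with antibiotics and left to adhere overnight at 37 °C, 5% CO₂. Compound dilutions were added in MEM + 10% FBS for 24 h, with DMSO as negative control and a known toxic compound as positive control. Read-out was MTS, 2 h, A490, with DMSO wells taken as 100% survival.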
Background: Tetrazolium dyes change colour on reduction, which living cells bring about.

Data set [2] is described as follows: Cytotoxicity against mouse BMDM after 48 hrs by MTS assay. It is filed as cell-based. Particulars: for Activity: bmdm, 48 h. The gist of the method: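 Mouse femur bone marrow was flushed with DMEM + 10% FBS, 15% L-929 conditioned supernatant and non-essential amino acids. Cells were plated at 10⁵/well, medium was changed every 3rd day, and cells were used at day 5. Compounds were added in antibiotic-free FBS-DMEM for 48 h at 37 °C, 5% CO₂. Read-out was MTS, 2 h, A490, with DMSO wells taken as 100% survival.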

Data set [3] is described as follows: as §1. It is filed as cell-based. Particulars: chlorocebus sabaeus, Vero cells; read-out: MIC. In short, it runs like this:
as §2

In brackets after ≈: the same amount, converted by molar mass.

The MIC is the smallest concentration in the dilution series that meets the test's criterion for growth inhibition. A low value points to greater potency. Consider `CCNC1CN(c2nc(N3CCc4ccccc4C3)nc(N3CCc4ccccc4C3)n2)CCO1` (stereo not drawn), for which inhibition of growth in data set [1] (MIC) required 3.12 µg/mL (≈ 6.62 µM). Further, the Activity entry in the data set with Vero is reported as “Non-toxic”; in data set [2] it was “Toxic”.
In turn, `CCCNc1nc(NCCC)nc(N2CCCCC2)n1` gave an MIC in data set [1] of 12.5 µg/mL (≈ 44.9 µM). Further, the MCC at 24 h in data set [3] is > 12.5 µg/mL. The MCC at 48 h in data set [2] (BMDM (bone marrow-derived macrophages), read-out: MIC) is > 12.5 µg/mL.
Take `CC(C)Nc1nc(NNC(=O)c2ccncc2)nc(N2CCCc3ccccc32)n1`: the MIC in data set [1] turned out to be 3.12 µg/mL (≈ 7.71 µM). The Activity entry (in the data set with Vero; in data set [2]) was “Non-toxic” in each case.
In the case of `O=C(NNc1nc(N2CCOCC2)nc(N2CCCc3ccccc32)n1)c1ccncc1`, inhibition of growth in data set [1] (MIC) required 3.12 µg/mL (≈ 7.21 µM). The Activity entry (in the data set with Vero; in data set [2]) was “Non-toxic” throughout.
Regarding `O=C(NNc1nc(N2CCCCC2)nc(N2CCc3ccccc3C2)n1)c1ccncc1`, in data set [1], the MIC was found to be 3.12 µg/mL (≈ 7.25 µM). Besides, the Activity result with Vero was “Non-toxic”; in data set [2], “Toxic”.
For `CCCCNc1nc(NNC(=O)c2ccncc2)nc(N2CCc3ccccc3C2)n1`, in that order: 3.12 µg/mL (≈ 7.46 µM), “Non-toxic” and “Non-toxic”.
For `CC(C)(C)Nc1nc(NNC(=O)c2ccncc2)nc(N2CCc3ccccc3C2)n1` the same measures were 3.12 µg/mL (≈ 7.46 µM), “Non-toxic” and “Toxic”.
For `CC(C)Nc1nc(NNC(=O)c2ccncc2)nc(N2CCc3ccccc3C2)n1`, in that order: 3.12 µg/mL (≈ 7.71 µM), “Non-toxic” and “Non-toxic”.
`O=C(NNc1nc(N2CCc3ccccc3C2)nc(N2CCc3ccccc3C2)n1)c1ccncc1` showed an MIC in data set [1] of 3.12 µg/mL (≈ 6.52 µM). Moreover, the Activity entry is “Non-toxic” with Vero and “Toxic” in data set [2].
For `O=C(NNc1nc(Nc2ncccn2)nc(N2CCCCC2)n1)c1ccncc1`, in that order: 3.12 µg/mL (≈ 7.95 µM), “Non-toxic” and “Non-toxic”.
Molecule `CCCCNc1nc(NNC(=O)c2ccncc2)nc(N2CCCCC2)n1` showed an MIC in data set [1] of 3.12 µg/mL (≈ 8.42 µM). In addition, the Activity entry (in the data set on Vero; in data set [2]) was “Non-toxic” each time.
In data set [1], `CC(C)Nc1nc(NNC(=O)c2ccncc2)nc(N2CCCCC2)n1` came in with an MIC of 3.12 µg/mL (≈ 8.75 µM). Further, the Activity result (with Vero; in data set [2]) was “Non-toxic” throughout.
Take `O=C(NNc1nc(Nc2ccccc2)nc(N2CCOCC2)n1)c1ccncc1`: the MIC in data set [1] was determined as 1.56 µg/mL (≈ 3.98 µM). For the same molecule, the Activity result (with Vero; in data set [2]) was “Non-toxic” in each case.
Consider `COc1cc(-c2cc(SC)nc(Nc3nc(NC(C)C)nc(NC(C)C)n3)n2)cc(OC)c1OC`, for which the MIC in data set [1] stood at 3.12 µg/mL (≈ 6.23 µM). For the same molecule, the Activity entry (in the data set with Vero; in data set [2]) was “Toxic” in each case.
On to `COc1cc(-c2cc(SC)nc(Nc3nc(NC(C)(C)C)nc(NC(C)(C)C)n3)n2)cc(OC)c1OC`, for which the lowest concentration to inhibit growth in data set [1] (MIC) was 3.12 µg/mL (≈ 5.9 µM). The Activity entry in the data set with Vero is reported as “Non-toxic”; in data set [2], “Toxic”.
In data set [1], `NNC(=O)c1ccncc1` [ISONIAZID] showed an MIC of 0.025 µg/mL (≈ 0.182 µM). The Activity result (in the data set on Vero; in data set [2]) was “Non-toxic” in each case.
